NadD inh – blocks S. aureus nicotinate mononucleotide adenylyltransferase | hit rate 0.78% among 360,000 | AID 602399 | inhibition, % at 20 µM | purified NadD enzyme, colorimetric absorbance read-out; in the data active = inhibition above about 26%
rCAG binder – molecules binding r(CAG) RNA repeats; r(CAG) RNA repeat, TO-PRO-1 dye displacement fluorescence; inhibition, % at 3 µM; hit rate 1.3% among 370,000;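 active = inhibition above the plate cutoff, the mean of all test compounds on that plate plus 3 SD, cut at about 35% in these data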;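 note: higher means more dye released from RNA so lower well fluorescence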
ASAP1 GAP inh – ASAP1 ArfGAP inhibition; ASAP1-stimulated ARF1 GTP hydrolysis, GDP FP detection; inhibition, % at 16.5 µM; hit rate 0.19% among 360,000; AID 624377; in the data active = inhibition above about 25%
Target sequence (Q9ULH1 325-724 limits assumed): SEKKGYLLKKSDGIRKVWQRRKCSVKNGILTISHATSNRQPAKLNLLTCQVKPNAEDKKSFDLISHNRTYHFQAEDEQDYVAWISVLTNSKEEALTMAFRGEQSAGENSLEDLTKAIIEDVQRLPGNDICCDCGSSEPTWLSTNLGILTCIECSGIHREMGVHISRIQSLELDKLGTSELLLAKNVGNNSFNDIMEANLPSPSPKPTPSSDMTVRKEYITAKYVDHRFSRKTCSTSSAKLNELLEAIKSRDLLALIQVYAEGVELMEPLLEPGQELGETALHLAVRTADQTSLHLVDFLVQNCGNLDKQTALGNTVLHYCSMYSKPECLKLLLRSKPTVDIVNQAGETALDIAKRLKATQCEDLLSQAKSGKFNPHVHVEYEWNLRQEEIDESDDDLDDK
ARFGAP1 inhibitor – inhibits rat ARF GTPase activating protein 1. Arfgap1-stimulated ARF1 GTP hydrolysis, GDP FP detection. AID 651572. hit rate 0.26% among 360,000. inhibition, % at 16.5 µM;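 active = inhibition above a per-plate limit, mean inhibition of low control wells plus 3 SD, cut at about 25% in these data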
Target sequence (Q62848 1-136 limits assumed): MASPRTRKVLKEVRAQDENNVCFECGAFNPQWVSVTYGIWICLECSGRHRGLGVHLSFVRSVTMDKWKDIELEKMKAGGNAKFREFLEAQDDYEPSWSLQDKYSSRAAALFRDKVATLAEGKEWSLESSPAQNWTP
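System: truncated rat Arfgap1 GAP domain / Medium: HEPES-based buffer, pH 7.5 / Also added: N-terminally truncated human ARF1-GTP substrate / Incubation: enzyme reaction 120 min at 25 °C after 20 min preincubation / Measured by: FP of antibody-bound GDP Alexa 633 tracer, ex 620/em 688 nm / Replicates: singlicate, each compound tested once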
ARFGAP1 confirm – confirmation of rat ARFGAP1 inhibitors; shares compounds with ARFGAP1 inhibitor; ARFGAP1-stimulated ARF1 GTP hydrolysis, GDP tracer FP; inhibition, % at 16.5 µM; hit rate 30% among 890; AID 651608;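 active = average inhibition over triplicates above the hit cutoff set in the earlier primary screen, cut at about 25% in these data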
Hits are given with their value. Sampled rows, rich in hits. Any-hit rate of the full collection: about 2.2%.

How did Cc1cc(C(=O)O)n(C(C)(C)C)n1 do in these assays?
NadD inh: inactive; rCAG binder: inactive; ASAP1 GAP inh: inactive; ARFGAP1 inhibitor: 27; ARFGAP1 confirm: inactive

Results for CC(C)c1cccc(-c2ccc3c(c2)S(=O)(=O)c2cccc(C(=O)NCc4ccccc4)c2C3=O)c1 ?
NadD inh: inactive; rCAG binder: inactive; ASAP1 GAP inh: inactive; ARFGAP1 inhibitor: inactive

What do the screens show for `OC(c1cccc(Cl)c1)c1nc(-c2csc3ccccc23)cs1` (centres undefined)?
NadD inh: inactive; rCAG binder: inactive; ASAP1 GAP inh: inactive; ARFGAP1 inhibitor: 25; ARFGAP1 confirm: inactive

What do the screens show for `COc1cc2c3nnc(-c4ccc(F)cc4)c-3cn(Cc3ccc(C)cc3)c2cc1OC`?
NadD inh: inactive; rCAG binder: inactive; ASAP1 GAP inh: inactive; ARFGAP1 inhibitor: 39; ARFGAP1 confirm: 48

What do the screens show for `CN(C)c1ccc(C=c2c3ccccc3n3c2cc(-c2ccccc2)[n+]3C)cc1`?
NadD inh: inactive; rCAG binder: inactive; ASAP1 GAP inh: inactive; ARFGAP1 inhibitor: inactive

How did O=S1(=O)CC2c3ccccc3CN2CN1C1CCCC1 (centres undefined) do in these assays?
rCAG binder: inactive

Results for Cc1cccc(N2CCN(c3ccc4cc(S(=O)(=O)N5CCCCC5)ccc4n3)CC2C)c1 (centres undefined) ?
NadD inh: inactive; rCAG binder: inactive; ASAP1 GAP inh: inactive; ARFGAP1 inhibitor: inactive

How did CC(c1ccccc1)n1cc(C(=O)N2CCCC2)nn1 (centres undefined) do in these assays?
rCAG binder: inactive

What do the screens show for `Cc1cc(C)cc(NC(=O)CSc2cc(C(=O)c3nccn3C)c3ccccc3n2)c1`?
NadD inh: inactive; rCAG binder: inactive; ASAP1 GAP inh: inactive; ARFGAP1 inhibitor: 25; ARFGAP1 confirm: inactive

Results for COc1ccc(C(=O)C=CNNC(=O)c2ccc(Cl)cc2)cc1 ?
NadD inh: inactive; rCAG binder: inactive; ASAP1 GAP inh: inactive; ARFGAP1 inhibitor: 26; ARFGAP1 confirm: inactive

What do the screens show for `C[C@H]1/C=C/CC(=O)N[C@@H](c2ccc3ccccc3c2)[C@@H](C)/C=C/CC(=O)N[C@H]1c1ccc2ccccc2c1`?
rCAG binder: inactive

What do the screens show for `CC(=O)c1cccc(NC(=O)c2cccc3c(-c4cnn(C)c4)coc23)c1`?
NadD inh: inactive; rCAG binder: inactive; ASAP1 GAP inh: inactive; ARFGAP1 inhibitor: 28; ARFGAP1 confirm: 25

Results for CCc1nc2c(OCc3cccc(Cl)c3)cccn2c1N(C)C(=O)CC(C)C ?
NadD inh: inactive; rCAG binder: inactive; ASAP1 GAP inh: inactive; ARFGAP1 inhibitor: inactive

What do the screens show for `COc1ccc(NC(=O)c2cccc3c(-c4cnn(C)c4)coc23)cc1`?
NadD inh: inactive; rCAG binder: inactive; ASAP1 GAP inh: inactive; ARFGAP1 inhibitor: 30; ARFGAP1 confirm: 30

Results for COc1ccc(S[C@]2(C(=O)NCc3ccccc3)CC(=O)N[C@@H]2c2ccc(OC)cc2)cc1 ?
rCAG binder: inactive

What do the screens show for `Cc1[nH][nH]c(=O)c1C(c1c(C)[nH][nH]c1=O)c1cn(C)c2ccccc12`?
NadD inh: inactive; rCAG binder: inactive; ASAP1 GAP inh: inactive; ARFGAP1 inhibitor: 25; ARFGAP1 confirm: inactive

What do the screens show for `O=C(NCCc1nc2ccccc2[nH]1)c1cccc(Br)c1`?
NadD inh: inactive; rCAG binder: inactive; ASAP1 GAP inh: inactive; ARFGAP1 inhibitor: 25; ARFGAP1 confirm: inactive

Results for Cc1ccccc1NC(=O)NCCCN1CCCC1 ?
NadD inh: inactive; rCAG binder: inactive; ASAP1 GAP inh: inactive; ARFGAP1 inhibitor: 26; ARFGAP1 confirm: inactive

What do the screens show for `Nc1cc(Cl)nnc1Cl`?
NadD inh: inactive; rCAG binder: inactive; ASAP1 GAP inh: inactive; ARFGAP1 inhibitor: 25; ARFGAP1 confirm: inactive

How did Cc1cc(-c2cc(NC=O)c3ncc(-c4cccc(C(=O)NCCN(C)C)c4)n3c2)cc(C)c1O do in these assays?
NadD inh: inactive; rCAG binder: inactive; ASAP1 GAP inh: inactive; ARFGAP1 inhibitor: 27; ARFGAP1 confirm: 58

Results for Cc1c2ccccc2cc[n+]1CCCS(=O)(=O)[O-] ?
NadD inh: inactive; rCAG binder: inactive; ASAP1 GAP inh: inactive; ARFGAP1 inhibitor: inactive

How did Cc1onc(-c2ccccc2Cl)c1C(=O)N1CCC(C(N)=O)CC1 do in these assays?
NadD inh: inactive; rCAG binder: inactive; ASAP1 GAP inh: inactive; ARFGAP1 inhibitor: 32; ARFGAP1 confirm: inactive

How did Cc1cc(=O)n(C2CCS(=O)(=O)C2)[nH]1 (centres undefined) do in these assays?
NadD inh: inactive; rCAG binder: inactive; ASAP1 GAP inh: inactive; ARFGAP1 inhibitor: 29; ARFGAP1 confirm: inactive

Results for CCOC(=O)[C@@]12CCC3=C1N(CCC3)C(=O)[C@H](CC(=O)NCCC(C)C)C2 ?
rCAG binder: inactive

How did CCN1C(=O)C(CC(=O)NCCc2ccccc2)N(NC(=O)c2ccc(Br)cc2)C1=S (centres undefined) do in these assays?
NadD inh: inactive; rCAG binder: inactive; ASAP1 GAP inh: inactive; ARFGAP1 inhibitor: inactive

What do the screens show for `CCOc1ccc2nc(NC(=O)CSc3cn[nH]n3)sc2c1`?
NadD inh: inactive; rCAG binder: inactive; ASAP1 GAP inh: inactive; ARFGAP1 inhibitor: inactive

Results for c1ccc(-c2nc3c([nH]2)CCc2nonc2-3)cc1 ?
NadD inh: inactive; rCAG binder: inactive; ASAP1 GAP inh: inactive; ARFGAP1 inhibitor: inactive

Results for O=C(NNC(=S)Nc1ccc(Cl)c(Cl)c1)c1ccccn1 ?
NadD inh: inactive; rCAG binder: inactive; ASAP1 GAP inh: inactive; ARFGAP1 inhibitor: 26; ARFGAP1 confirm: inactive

How did CC(=O)Nc1ccc(OCC(O)Cn2c3ccccc3c3ccccc32)c(C)c1 (centres undefined) do in these assays?
NadD inh: inactive; rCAG binder: inactive; ASAP1 GAP inh: inactive; ARFGAP1 inhibitor: 25; ARFGAP1 confirm: 26

Results for Cc1[nH][nH]c(=O)c1C(c1ccc(-c2ccc(F)cc2)o1)c1c(C)[nH][nH]c1=O ?
NadD inh: inactive; rCAG binder: inactive; ASAP1 GAP inh: inactive; ARFGAP1 inhibitor: inactive

What do the screens show for `CCSc1nnc(Cc2cc(=O)[nH]c(=O)[nH]2)n1-c1ccc(Cl)cc1`?
NadD inh: inactive; rCAG binder: inactive; ASAP1 GAP inh: inactive; ARFGAP1 inhibitor: 30; ARFGAP1 confirm: inactive

What do the screens show for `Cc1c(-c2nc(N)nc(Nc3ccc(F)cc3)n2)oc2ccccc12`?
NadD inh: inactive; rCAG binder: inactive; ASAP1 GAP inh: inactive; ARFGAP1 inhibitor: 33; ARFGAP1 confirm: inactive

How did CCOc1ccccc1-n1c(=S)sc2c(=O)n(-c3ccc(F)cc3)c(SCC(=O)O)nc21 do in these assays?
NadD inh: inactive; rCAG binder: inactive; ASAP1 GAP inh: inactive; ARFGAP1 inhibitor: inactive

What do the screens show for `COc1cccc(-c2cnc3c(NC(C)=O)cc(-c4cccc(C(=O)NCCN(C)C)c4)cn23)c1`?
NadD inh: inactive; rCAG binder: inactive; ASAP1 GAP inh: inactive; ARFGAP1 inhibitor: 44; ARFGAP1 confirm: inactive

How did S=c1[nH]nc(-c2n[nH]c3c2CCC3)n1N=Cc1c2ccccc2cc2ccccc12 do in these assays?
rCAG binder: inactive

Results for Cc1nc2ccccc2cc1C(=O)N/N=C/c1cccc([N+](=O)[O-])c1 ?
NadD inh: inactive; rCAG binder: inactive; ASAP1 GAP inh: inactive; ARFGAP1 inhibitor: 25; ARFGAP1 confirm: inactive
